Measured values pooled from the literature.
Each line is one published result; the experiments were not run side by side.
CDK4: Cyclin-dependent kinase 4 (CDK4, Homo sapiens, UniProt P11802)
CDK4 with cyclin D3: Cyclin-dependent kinase 4, with cyclin D3 (CDK4, Homo sapiens, UniProt P11802)
CDK4 with cyclin D1: Cyclin-dependent kinase 4, with cyclin D1 (CDK4, Homo sapiens, UniProt P11802)

Compound | target | assay | conditions | measurement | result
N#CC1(c2ccccn2)CCN(Cc2cc(C(=O)O)c(=O)n3ccccc23)CC1 | CDK4 | cell-free assay, competition with immobilised ligand | 1 µM | remaining binding | 94%
CCOC(=O)[C@H]1Cc2c(cc([N+](=O)[O-])cc2[N+](=O)[O-])[C@H](O)[C@]12C(=O)Nc1cc(Cl)ccc12 | CDK4 | cell-free assay, inhibitor, TR-FRET | 1 µM | inhibition | 38.6%
CC(C)(C)c1cc(C=C(C#N)C#N)cc(Br)c1O | CDK4 with cyclin D3 | enzyme activity, inhibitor | 0.5 µM | remaining activity | 96.5%
Cc1nn(C)cc1-c1nc2c(N3CCN(Cc4ccc(Cl)cc4)CC3)c(Cl)cnc2[nH]1 | CDK4 with cyclin D1 | binding, competition with immobilised ligand | 1 µM | remaining binding | 76%
O=c1[nH]c2ccccc2n1C1CCN(Cc2ccc(-c3[nH]c4cc5ncnc5cc4nc3-c3ccccc3)cc2)CC1 | CDK4 with cyclin D1 | cell-free assay | 0.5 µM | remaining signal | 108%
CCOC(=O)[C@H]1Cc2c(cc([N+](=O)[O-])cc2[N+](=O)[O-])[C@@H](O)[C@@]12C(=O)Nc1c(F)cccc12 | CDK4 | cell-free assay, inhibitor, TR-FRET | 1 µM | inhibition | 52.6%
Cn1cncc1[C@@](O)(COc1ccc(C#N)cc1-c1ccc(OC(F)(F)F)cc1)c1ccc(C#N)cc1 | CDK4 with cyclin D3 | cell-free assay, competition with immobilised ligand | 1 µM | remaining binding | 92%
CCOC(=O)[C@H]1Cc2c(cc([N+](=O)[O-])cc2[N+](=O)[O-])[C@@H](O)[C@@]12C(=O)Nc1ccc(Br)cc12 | CDK4 | cell-free assay, inhibitor, TR-FRET | 1 µM | inhibition | 76.3%
Nc1ncc(-c2nc(N3CCOCC3)nc(N3CCOCC3)n2)c(C(F)F)n1 | CDK4 with cyclin D1 | binding, competition with immobilised ligand | 10 µM | remaining binding | 100%
